A word on the IC50: it is the midpoint of a concentration-inhibition curve. The low end stands for greater potency, the high end for weaker potency. As usually defined, the half-life is how long it takes for the measured level to halve.

The target of series [1] is T1, Steroid 17-alpha-hydroxylase/17,20 lyase (Homo sapiens, UniProt P05093).
T1 sequence (P05093 whole entry): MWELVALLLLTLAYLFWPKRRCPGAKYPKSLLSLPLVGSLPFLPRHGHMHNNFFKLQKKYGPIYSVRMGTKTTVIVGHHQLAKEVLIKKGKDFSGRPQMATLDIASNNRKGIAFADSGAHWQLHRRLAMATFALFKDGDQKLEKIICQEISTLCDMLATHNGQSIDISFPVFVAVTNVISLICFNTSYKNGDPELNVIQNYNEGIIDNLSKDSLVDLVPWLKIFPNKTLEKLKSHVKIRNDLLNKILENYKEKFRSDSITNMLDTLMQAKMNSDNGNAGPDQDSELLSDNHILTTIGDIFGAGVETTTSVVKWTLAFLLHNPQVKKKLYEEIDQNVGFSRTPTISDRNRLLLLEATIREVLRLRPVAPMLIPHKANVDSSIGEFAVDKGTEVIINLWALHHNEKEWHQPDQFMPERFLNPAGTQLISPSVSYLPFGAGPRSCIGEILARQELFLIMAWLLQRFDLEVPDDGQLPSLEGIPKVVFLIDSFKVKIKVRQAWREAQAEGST
Nature of the series: Inhibition of human CYP17 expressed in Escherichia coli coexpressing human CYP17 and NADPH-P450 reductase.

For a further series, the species on record is Homo sapiens. Kind of series: Selectivity index, ratio of IC50 for human CYP11B1 to IC50 human CYP11B2.
The next series deals with T2, Aromatase (Homo sapiens, UniProt P11511).
T2 sequence (P11511 whole entry): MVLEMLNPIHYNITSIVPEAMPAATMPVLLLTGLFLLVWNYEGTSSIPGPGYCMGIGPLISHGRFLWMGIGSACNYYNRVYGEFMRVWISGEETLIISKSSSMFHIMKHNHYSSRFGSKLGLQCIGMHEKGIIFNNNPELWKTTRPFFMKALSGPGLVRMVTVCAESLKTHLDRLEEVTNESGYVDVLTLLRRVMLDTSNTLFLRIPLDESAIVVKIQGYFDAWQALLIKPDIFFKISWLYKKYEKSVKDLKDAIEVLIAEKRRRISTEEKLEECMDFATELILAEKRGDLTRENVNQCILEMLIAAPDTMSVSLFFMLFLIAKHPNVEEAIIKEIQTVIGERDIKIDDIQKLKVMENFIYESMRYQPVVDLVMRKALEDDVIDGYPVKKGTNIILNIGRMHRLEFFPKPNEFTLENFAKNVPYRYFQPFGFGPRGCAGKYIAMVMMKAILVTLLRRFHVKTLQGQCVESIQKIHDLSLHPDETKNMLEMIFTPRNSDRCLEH
Nature of the series: Inhibition of CYP19 in human placental microsomes using [1beta-3H]androstenedione substrate. More on the design: species or system Placenta.

A short description of series [2]: Half life in human hepatic microsomes at 1 uM in presence of NADPH system by LC-MS/MS method. It is filed as ADME, Microsome. The settings on record: liver microsomes. The procedure, abridged: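 Pooled mixed-gender human liver microsomes at 0.5 mg/mL final protein in potassium phosphate–MgCl₂ buffer (100 mM, pH 7.4). Compound at 1 μM final with NADPH system, 37 °C. Samples at 2, 5, 15, 30 and 45 min, quenched with acetonitrile, vortexed, centrifuged, and supernatant analysed by LC–MS/MS.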
For orientation: Microsomes from liver hold many membrane-bound enzymes, among them those of drug oxidation.

Series [3] concerns the target T3, Cytochrome P450 11B2, mitochondrial (Homo sapiens, UniProt P19099).
T3 sequence (P19099 whole entry): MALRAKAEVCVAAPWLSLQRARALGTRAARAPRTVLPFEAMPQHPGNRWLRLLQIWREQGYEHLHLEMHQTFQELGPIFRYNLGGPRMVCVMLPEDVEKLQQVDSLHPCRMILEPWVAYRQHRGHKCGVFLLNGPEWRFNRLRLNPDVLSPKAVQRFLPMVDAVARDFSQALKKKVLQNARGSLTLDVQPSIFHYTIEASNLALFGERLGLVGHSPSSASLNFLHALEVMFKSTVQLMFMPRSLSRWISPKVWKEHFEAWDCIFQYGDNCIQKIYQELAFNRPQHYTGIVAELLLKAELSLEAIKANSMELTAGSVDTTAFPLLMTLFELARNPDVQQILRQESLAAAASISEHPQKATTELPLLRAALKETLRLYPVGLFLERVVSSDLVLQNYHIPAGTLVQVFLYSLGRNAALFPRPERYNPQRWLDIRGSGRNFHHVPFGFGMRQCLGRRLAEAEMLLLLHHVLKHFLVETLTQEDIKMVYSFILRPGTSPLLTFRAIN
Kind of series: Inhibition of human CYP11B2 expressed in V79 MZh cells using [14C]-deoxycorticosterone substrate incubated for 6 hrs by HPTLC method. It is filed as cell-based, V79MZh. The procedure, abridged:
(§1)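 V79 MZh cells expressing human CYP11B1 or CYP11B2 were incubated 6 h with [¹⁴C]-deoxycorticosterone and inhibitor at various concentrations. Steroids were extracted with ethyl acetate, separated by HPTLC and quantified by phosphoimager.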

Series [4] deals with T4, Cytochrome P450 11B1, mitochondrial (Homo sapiens, UniProt P15538).
T4 sequence (P15538 whole entry): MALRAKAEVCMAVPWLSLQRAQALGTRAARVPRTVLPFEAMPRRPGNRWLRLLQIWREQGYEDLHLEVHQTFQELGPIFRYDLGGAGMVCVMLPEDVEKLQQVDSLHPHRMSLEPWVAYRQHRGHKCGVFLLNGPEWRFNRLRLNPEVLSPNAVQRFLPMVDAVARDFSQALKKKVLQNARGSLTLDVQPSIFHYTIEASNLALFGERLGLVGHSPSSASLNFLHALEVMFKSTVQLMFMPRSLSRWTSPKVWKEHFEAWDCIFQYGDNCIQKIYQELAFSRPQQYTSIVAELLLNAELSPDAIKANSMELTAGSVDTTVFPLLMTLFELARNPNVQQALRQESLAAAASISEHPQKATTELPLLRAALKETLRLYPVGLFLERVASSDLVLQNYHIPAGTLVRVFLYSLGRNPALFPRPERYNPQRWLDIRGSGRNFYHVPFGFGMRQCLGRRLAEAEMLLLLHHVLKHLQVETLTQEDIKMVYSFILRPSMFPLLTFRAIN
Nature of the series: Inhibition of human CYP11B1 expressed in V79 MZh cells using [14C]-deoxycorticosterone substrate incubated for 6 hrs by HPTLC method. It is filed as cell-based, V79MZh. The procedure, abridged: as §1

In the case of `Cc1nnc2n1-c1c(F)cc(-c3cccnc3)cc1CC2`, the IC50 (in series [1]; against Aromatase) was greater than 10 µM throughout. Also, the Ratio IC50 in the series filed under Homo sapiens amounted to 272. Further, the half-life at 1 µM in series [2] is greater than 2 h.

In the case of `Cc1c(F)cncc1-c1cc(F)c2c(c1)CCc1nnc(C)n1-2`, the 50% inhibitory concentration (IC50) in series [3] was 0.0195 µM; in series [4], 4.52 µM; in series [1] it was greater than 10 µM; against Aromatase, greater than 10 µM. Further, the Ratio IC50 in the series filed under Homo sapiens stood at 232.

As to `Fc1cc2c(cc1-c1cccnc1)CCc1nnc(-c3ccccc3)n1-2`, the IC50 (in series [3]; in series [4]; in series [1]; against Aromatase) was greater than 10 µM in each case.

With `CC(C)c1nnc2n1-c1cc(F)c(-c3cccnc3)cc1CC2`, the IC50 (in series [3]; in series [4]; in series [1]; against Aromatase) was greater than 10 µM throughout.

On to `Fc1cc(-c2cccnc2)cc2c1-n1cnnc1CC2`, for which the IC50 (in series [1]; at Aromatase) was greater than 10 µM in each case. In the series listed under Homo sapiens, the Ratio IC50 came out at 94.

Regarding `O=C(c1ccccc1)c1nnc2n1-c1c(F)cc(-c3cccnc3)cc1CC2`, the IC50 in series [3] is 0.708 µM; in series [4], greater than 10 µM; in series [1] it was greater than 10 µM; on Aromatase, greater than 10 µM.

In the case of `Fc1cc2c(cc1-c1cccnc1)CCc1nnc(-c3ccncc3)n1-2`, the IC50 (in series [3]; in series [4]; in series [1]; against Aromatase) was greater than 10 µM in each case.

Consider `COc1cncc(-c2cc(F)c3c(c2)CCc2nnc(C)n2-3)c1`, for which the IC50 (in series [1]; against Aromatase) was greater than 10 µM throughout. For the same compound, the Ratio IC50 in the series filed under Homo sapiens is 89.

For `Fc1cc(-c2cccnc2)cc2c1-n1c(nnc1-c1ccccc1)CC2`, the IC50 (in series [3]; in series [4]; in series [1]; against Aromatase) was greater than 10 µM each time.

As for `CC(C)c1nnc2n1-c1c(F)cc(-c3cccnc3)cc1CC2`, the IC50 (in series [3]; in series [4]; in series [1]; at Aromatase) was greater than 10 µM each time.

With `CC(=O)c1cncc(-c2cc(F)c3c(c2)CCc2nnc(C)n2-3)c1`, the IC50 (in series [1]; against Aromatase) was greater than 10 µM in each case. Also, in the series filed under Homo sapiens, the Ratio IC50 turned out to be 78.

`Cc1nnc2n1-c1c(F)cc(-c3cncc(C#N)c3)cc1CC2`: the IC50 is 1.18 µM in series [3], greater than 10 µM in series [4], greater than 10 µM in series [1] and greater than 10 µM against Aromatase.

For `Fc1cc2c(cc1-c1cccnc1)CCc1nnc(Cc3ccccc3)n1-2`, the IC50 in series [3] was 4.35 µM; in series [4], greater than 10 µM; in series [1], greater than 10 µM; against Aromatase it was greater than 10 µM.

For the compound `Cc1nnc2n1-c1c(F)cc(-c3cncc(C(C)O)c3)cc1CC2` (centres undefined), the IC50 (in series [1]; against Aromatase) was greater than 10 µM each time. Moreover, the Ratio IC50 in the series filed under Homo sapiens is 138.

Consider `Cc1nnc2n1-c1c(F)cc(-c3cncc(-c4ccccc4)c3)cc1CC2`, for which the IC50 (in series [1]; against Aromatase) was greater than 10 µM throughout. In addition, the Ratio IC50 in the series listed under Homo sapiens worked out at 60.

As to `Cc1nnc2n1-c1c(F)cc(-c3cncc4ccccc34)cc1CC2`, the IC50 (in series [1]; against Aromatase) was greater than 10 µM in each case. The Ratio IC50 in the series listed under Homo sapiens was 49.

As for `CCc1nnc2n1-c1cc(F)c(-c3cccnc3)cc1CC2`, the IC50 in series [3] is 0.979 µM; in series [4], greater than 10 µM; in series [1] it was greater than 10 µM; against Aromatase it was greater than 10 µM.

For `Fc1cc2c(cc1-c1cccnc1)CCc1nncn1-2`, the IC50 (in series [1]; on Aromatase) was greater than 10 µM throughout. For the same compound, the Ratio IC50 in the series listed under Homo sapiens worked out at 32.

In the case of `Cc1nnc2n1-c1cc(F)c(-c3cccnc3)cc1CC2`, the 50% inhibitory concentration (IC50) (in series [1]; against Aromatase) was greater than 10 µM in each case. Also, in the series filed under Homo sapiens, the Ratio IC50 is 96.

Consider `Cc1nnc2n1-c1c(F)cc(-c3cncc(C(F)(F)F)c3)cc1CC2`, for which the IC50 (in series [1]; against Aromatase) was greater than 10 µM throughout. Further, the Ratio IC50 in the series listed under Homo sapiens was determined as 63.

On to `Fc1cncc(-c2cc(F)c3c(c2)CCc2nncn2-3)c1`, for which the IC50 in series [3] was 0.335 µM; in series [4], greater than 10 µM; in series [1], greater than 10 µM; against Aromatase, greater than 10 µM.

Turning to `Cc1c(F)cncc1-c1cc(F)c2c(c1)CCc1nncn1-2`, the IC50 is 0.0425 µM in series [3], 5.7 µM in series [4], greater than 10 µM in series [1] and greater than 10 µM on Aromatase. Moreover, the Ratio IC50 in the series listed under Homo sapiens was 134.

Take `CCc1nnc2n1-c1c(F)cc(-c3cccnc3)cc1CC2`: the IC50 in series [3] is 0.542 µM; in series [4], greater than 10 µM; in series [1] it was greater than 10 µM; on Aromatase, greater than 10 µM.

`Fc1cc(-c2cccnc2)cc2c1-n1c(nnc1-c1ccncc1)CC2`: the IC50 (in series [3]; in series [4]; in series [1]; on Aromatase) was greater than 10 µM throughout.

For the origin of these results see ChEMBL document CHEMBL3414516, “Novel pyridyl substituted 4,5-dihydro-[1,2,4]triazolo[4,3-a]quinolines as potent and selective aldosterone synthase inhibitors with improved in vitro metabolic stability” (J Med Chem, 2015).
